From ChEMBL document CHEMBL1212869, “Anti-HIV and antiplasmodial activity of original flavonoid derivatives” (Bioorg Med Chem, 2010)

Assays:
[1] = tested on: THP-1; assay: Cytotoxicity against human THP1 cells using propidium iodide staining after 72 hrs by flow cytometry; type: cell-based; details: THP-1, 72 h
[2] = tested on: Plasmodium falciparum; assay: Antiplasmodial activity against chloroquine-resistant Plasmodium falciparum W2 infected in human A+ erythrocytes assessed as inhibition of parasite proliferation after 48 hrs; type: functional, organism-based; details: W2, 48 h
Outline: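 W2 parasites were cultured in RPMI 1640 with 25 mM HEPES, 25 mM NaHCO3 and 10% A+ human serum at 2.5% hematocrit, at 37 °C under 10% O2/6% CO2/84% N2. After 48 h exposure without medium change, cells were stained with hydroethidine (0.05 mg/mL in PBS, 20 min, dark, 37 °C). Parasitaemia was read by flow cytometry. IC50 came from three independent experiments.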

[3] = Cytotoxicity against human MT4 cells after 4 days by MTT assay; type: cell-based
Outline: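 Uninfected MT-4 cells were run in parallel with the antiviral test under the same conditions: 10⁵ cells/mL, serial compound dilutions from DMSO stocks, 4 days at 37 °C. Viability was read by MTT. CC50 is the concentration that lowers viability of uninfected cells by 50%.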

[4] = tested on: Human immunodeficiency virus 1; assay: Antiviral activity against HIV1 3B infected in human MT4 cells assessed as inhibition of virus-induced cytopathic effect after 4 days by MTT assay; type: functional, organism-based; details: Human immunodeficiency virus 1, 3B, MT4, 96 h
[5] = tested on: Human immunodeficiency virus 2; assay: Antiviral activity against HIV2 ROD infected in human MT4 cells assessed as inhibition of virus-induced cytopathic effect after 4 days by MTT assay; type: functional, organism-based; details: Human immunodeficiency virus 2, ISOLATE ROD, MT4, 96 h
[6] = Selectivity index, ratio of CC50 for human MT4 cells to IC50 for HIV2 ROD; type: functional
Outline: (§1)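 Selectivity index was calculated as the MT-4 CC50 from uninfected cells divided by the IC50 against HIV-1 IIIB or HIV-2 ROD. Both values came from the 4-day MTT cytopathic-effect assays.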

[7] = Selectivity index, ratio of CC50 for human MT4 cells to IC50 for HIV1 3B; type: functional; outline: as §1
[8] = Selectivity index, ratio of IC50 for human THP1 cells to IC50 for chloroquine-resistant Plasmodium falciparum W2; type: toxicity, cell-based, THP-1; details: read-out: Selectivity Index

| Structure (SMILES) | IC50 [1] | IC50 [2] | CC50 at 96 h [3] | IC50 [4] | IC50 [5] | Selectivity Index [6] | Selectivity Index [7] | selectivity ratio [8] |
| --- | --- | --- | --- | --- | --- | --- | --- | --- |
| COc1c(-c2cccc(F)c2)oc2ccc(N)cc2c1=O | 34 µM | > 34 µM | 112 µM | 112 µM | 60.7 µM | 1.9 | – | – |
| O=c1[nH]cnc2c1ncn2[C@H]1CC[C@@H](CO)O1 [DIDANOSINE] | – | – | > 529 µM | – | – | >195 | >98 | – |
| COc1ccc(-c2oc3ccc(N)cc3c(=O)c2OC)cc1 | 21 µM | > 21 µM | 200 µM | 200 µM | 58.2 µM | 3.4 | – | – |
| Cc1cn([C@H]2C[C@H](N=[N+]=[N-])[C@@H](CO)O2)c(=O)[nH]c1=O [ZIDOVUDINE] | – | – | 93.5 µM | 0.005 µM | – | – | >17990 | – |
| COc1c(-c2cccc(C(F)(F)F)c2)oc2ccc(N)cc2c1=O | 33 µM | > 33 µM | 73.1 µM | 50.4 µM | 57.6 µM | 1.3 | 1.5 | – |
| COc1c(-c2ccccc2F)oc2ccc(N)cc2c1=O | > 125 µM | 23 µM | 234 µM | 44.7 µM | 234 µM | – | 5.2 | > 5.4 |
| COc1c(-c2ccccc2)oc2ccc(N)cc2c1=O | 74 µM | 20 µM | 126 µM | 126 µM | 126 µM | – | – | 3.7 |
| COc1c(-c2cccc(F)c2)oc2ccc(NC(C)=O)cc2c1=O | > 125 µM | 49 µM | 210 µM | 210 µM | 210 µM | – | – | > 2.6 |
| CC(=O)Nc1ccc2oc(-c3ccccc3F)cc(=O)c2c1 | > 125 µM | 40 µM | 205 µM | 205 µM | 205 µM | – | – | > 3.1 |
| COc1c(-c2cccc(C(F)(F)F)c2)oc2ccc(NC(C)=O)cc2c1=O | 52 µM | 19 µM | 201 µM | 201 µM | 201 µM | – | – | 2.7 |
| COc1ccccc1-c1oc2ccc(N)cc2c(=O)c1O | 102 µM | 46 µM | 222 µM | 222 µM | 222 µM | – | – | 2.2 |
| COc1ccc(-c2oc3ccc(NC(C)=O)cc3c(=O)c2OC)cc1 | > 50 µM | 21 µM | 369 µM | 369 µM | 369 µM | – | – | > 2.4 |
| COc1ccccc1-c1cc(=O)c2cc(N)ccc2o1 | 74 µM | 50 µM | 198 µM | 88 µM | 198 µM | – | 2.3 | 1.5 |
| CC(=O)Nc1ccc(O)c(C(=O)/C=C/c2ccc(C(F)(F)F)cc2)c1 | 15.5 µM | 11.6 µM | 21.1 µM | 21.1 µM | 21.1 µM | – | – | 1.3 |
| Nc1ccc2oc(-c3cccc(F)c3)cc(=O)c2c1 | > 125 µM | > 50 µM | 269 µM | 61.1 µM | 58.4 µM | 4.6 | 4.4 | – |
| COc1ccccc1/C=C/C(=O)c1cc(NC(C)=O)ccc1O | > 125 µM | 13.4 µM | 37.8 µM | 37.8 µM | 37.8 µM | – | – | > 9.3 |
| COc1c(-c2ccc(C(F)(F)F)cc2)oc2ccc(N)cc2c1=O | – | 26 µM | 290 µM | 290 µM | 47.7 µM | 6.1 | – | – |
| CC(=O)Nc1ccc2oc(-c3cccc(F)c3)cc(=O)c2c1 | > 125 µM | 50 µM | 240 µM | 240 µM | 240 µM | – | – | > 2.5 |
| COc1c(-c2ccc(F)cc2)oc2ccc(NC(C)=O)cc2c1=O | > 125 µM | 23 µM | 317 µM | 317 µM | 317 µM | – | – | > 5.4 |
| Cc1ccnc2c1NC(=O)c1cccnc1N2C1CC1 [NEVIRAPINE] | – | – | – | 0.03 µM | 15 µM | 46 | – | – |
